Sampled rows, rich in hits. Any-hit rate of the full collection: about 2.3%.
TAAR1 agonist – human TAAR1 agonists, primary screen, Fluo-8 calcium fluorescence, CHO RD-HGA16 cells | Trace amine-associated receptor 1 (Homo sapiens), Q96RJ0 | vehicle wells 0%, saturating PEA agonist 100% | activation, % at 3 µM | 360,000 compounds, 0.99% hits;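 active = activation above the mean activation of all test compounds in the run plus 3 SD, cut at about 38% in these data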
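System: CHO-derived RD-HGA16 cells with stable Gα16 and human TAAR1 / Times: 17-24 h plating, Fluo-8 75 min 37 °C, 30 min RT / Technique: calcium-sensitive Fluo-8 signal, excitation 470-495, emission 515-575 nm / Measure: % activation relative to PEA EC100 response / Benchmarks: DMSO and PEA EC100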
TAAR1 antagonist – human TAAR1 antagonists, primary screen, Fluo-8 calcium fluorescence, CHO RD-HGA16 cells | Trace amine-associated receptor 1 (Homo sapiens), Q96RJ0 | antagonist | inhibition, % at 3 µM | 360,000 compounds, 1.5% hits;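 active = inhibition above a per-plate cutoff, the mean inhibition of test compounds on that plate plus 3 SD, cut at about 49% in these data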
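System: CHO RD-HGA16 cells bearing hTAAR1. Reagent: EC80 β-phenethylamine stimulus. Schedule: seeding 17-24 h prior, 75-min 37 °C, 30-min RT dye loading. Signal: Fluo-8 intracellular calcium dye fluorescence, real-time kinetic reads. Read-out: % inhibition from peak post-agonist over basal fluorescence ratio. Benchmarks: vehicle wells and EC80 agonist wells. Replicates: n of 1.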
V1aR counter – agonists of human V1a receptor, primary screen, counter-screen for OXTR agonist project, fluorescence, CHO-V1R cells. Fluo-8 calcium fluorescence, agonist mode; 0% DMSO, 100% 3 nM vasopressin. activation, % at 3 µM. 320,000 compounds, 0.25% hits. AID 2797, 2010;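 active = activation above the mean activation of all tested compounds plus 3 SD, per screening run, cut at about 20% in these data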;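 note: signal is peak over basal fluorescence ratio across a 100 second FLIPR read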
OXTR potentiator – human OXTR potentiators, primary screen, fluorescence, CHO-OTR cells, Fluo-8 calcium; Fluo-8 calcium fluorescence, potentiator mode; 0% = oxytocin EC15, 100% = EC100; activation, % at 3 µM; 320,000 compounds, 0.061% hits;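 active = activation above that plate's cutoff, the mean activation of tested compounds plus 3 SD, cut at about 6.6% in these data, passing the limit was not always enough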
Target sequence (P30559 whole entry, looked up): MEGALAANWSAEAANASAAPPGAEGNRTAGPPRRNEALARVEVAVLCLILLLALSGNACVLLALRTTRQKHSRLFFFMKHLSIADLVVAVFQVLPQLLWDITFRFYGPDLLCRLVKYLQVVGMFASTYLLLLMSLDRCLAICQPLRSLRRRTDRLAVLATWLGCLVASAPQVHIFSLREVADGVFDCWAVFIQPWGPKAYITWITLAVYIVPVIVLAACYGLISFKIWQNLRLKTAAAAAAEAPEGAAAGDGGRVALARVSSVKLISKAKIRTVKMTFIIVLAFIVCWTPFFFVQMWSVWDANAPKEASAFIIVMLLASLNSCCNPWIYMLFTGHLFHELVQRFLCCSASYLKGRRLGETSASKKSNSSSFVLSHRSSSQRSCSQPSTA
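Assay system: CHO cell line stably expressing human OTR | Also added: Oxytocin at about EC15, sub-maximal agonist stimulus | Times: Compound 6 min at room temperature before oxytocin, 100 s read | Measured by: Fluo-8 intracellular calcium fluorescence, ex 470-495, em 515-575 nm | Controls: EC15 oxytocin alone as 0%, 75 nM oxytocin as 100%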
OXTR ag – human OXTR agonists, primary screen, fluorescence, CHO-OTR cells, Fluo-8 calcium | activation, % at 3 µM | Fluo-8 calcium fluorescence; normalized: DMSO 0%, oxytocin 100% | Oxytocin receptor (Homo sapiens), P30559 | AID 2435, 2010 | 320,000 compounds, 0.32% hits;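 active = activation above the mean of all tested compounds plus 3 SD, cutoff set per screening run, cut at about 20% in these data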;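 note: peak over basal fluorescence ratio from a 100 s FLIPR kinetic read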
nonsel antag count – nonselective antagonists in TAAR1 counter-screen cells, counter-screen for hTAAR1 antagonist project, cell-based, fluorescence, calcium | shares compounds with TAAR1 antagonist | 2,400 compounds, 77% hits | AID 651780, 2012 | counterscreen cell line, antagonist mode | inhibition, % at 3 µM; in the data active = inhibition above about 22%;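 note: CHO-Ga16 host cells stimulated with ATP at an EC80 level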
TAAR1 antag conf – human TAAR1 antagonists, retest of hits, confirmation, cell-based, fluorescence; inhibition, % at 3 µM; TAAR1-expressing cells, fluorescence antagonist read-out; 2,400 compounds, 40% hits; shares compounds with TAAR1 antagonist; in the data active = inhibition above about 49%;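 note: CHO-Ga16 host cells challenged with agonist PEA near its EC80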
Ga16 nonsel ag – calcium activation in Ga16-expressing cells, counter-screen for TAAR1 antagonist project, cell-based, fluorescence; shares compounds with TAAR1 antagonist; agonist counterscreen; activation, % at 3 µM; 2,400 compounds, 18% hits; AID 651953, 2012; in the data active = activation above about 12%
TAAR1 ag count – TAAR1 activation by candidate antagonists – cell-based, fluorescence, counter-screen for TAAR1 antagonist project; shares compounds with TAAR1 antagonist; hTAAR1 cell line, agonist mode; activation, % at 3 µM; 2,400 compounds, 2% hits; AID 651955, 2012; in the data active = activation above about 37%;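 note: CHO cells stably expressing TAAR1 with calcium dye readout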
Large screens that a line does not name were inactive (follow-up assays come after a bar, where shown).

O=C(OCC(=O)N(CCc1ccccc1)Cc1ccccc1)c1ccccc1NCCO	TAAR1 antagonist 62 | nonsel antag count 29 | TAAR1 antag conf inactive | Ga16 nonsel ag inactive | TAAR1 ag count inactive
O=C(Nc1ccc2nc(-c3ccc(Br)o3)[nH]c2c1)c1cccs1	none
COc1ccc(-c2cc(C(=O)Nc3ccccc3N3CCOCC3)c3ccccc3n2)cc1OC	TAAR1 antagonist 59 | nonsel antag count 24 | TAAR1 antag conf inactive | Ga16 nonsel ag inactive | TAAR1 ag count inactive
c1cncc(C(c2nnnn2C2CCCC2)N2CCCC2)c1 (centres undefined)	none
COc1ccc(CCNC(=O)c2ccc(-c3cccc([N+](=O)[O-])c3)o2)cc1OC	TAAR1 antagonist 59.5 | nonsel antag count 27.8 | TAAR1 antag conf inactive | Ga16 nonsel ag 14.5 | TAAR1 ag count inactive
Fc1ccccc1COc1ccc(Br)cc1CNCc1ccncc1	TAAR1 antagonist 74.9 | nonsel antag count 40.5 | TAAR1 antag conf 62.5 | Ga16 nonsel ag 11.5 | TAAR1 ag count inactive
C[C@H](CO)N1C[C@H](C)[C@@H](CN(C)S(=O)(=O)c2ccccc2)Oc2c(NS(=O)(=O)c3cccs3)cccc2C1=O	none
CCOc1cccc(C2C(C(=O)c3ccc(C)o3)=C(O)C(=O)N2Cc2ccncc2)c1 (centres undefined)	none
C/C(=N\NC(=O)c1cccnc1)c1cccc([N+](=O)[O-])c1	none
O=C(NCCN1C(=O)S/C(=C\c2ccccc2)C1=O)c1cc(S(=O)(=O)N2CCOCC2)c(Cl)cc1Cl	TAAR1 antagonist 78 | nonsel antag count 50 | TAAR1 antag conf 70 | Ga16 nonsel ag 19 | TAAR1 ag count inactive
CCc1nc(NCCO)c(C#N)c2c1CSC(C)(C)C2	TAAR1 antagonist 59 | nonsel antag count 31 | TAAR1 antag conf 51 | Ga16 nonsel ag inactive | TAAR1 ag count inactive
CCOC(=O)N1CCN(S(=O)(=O)N2CCCC(C(=O)NCc3ccc(OC)cc3OC)C2)CC1 (centres undefined)	none
Cc1ccc(N2CN(Cc3ccco3)CNC2=S)cc1	none
CC(C)=C1C2CCC1C(C(=O)Nc1cc(C)cc(C)c1)C2C(=O)O (centres undefined)	none
Cc1c(C(=O)NCc2ccc3c(c2)OCO3)sc2nc(-c3ccccc3)cn12	none
COC(=O)C1=C(C)N(Cc2ccc(Cl)cc2)C(=S)NC1c1cccc(OC)c1 (centres undefined)	TAAR1 antagonist 51.1 (no result: V1aR counter, OXTR potentiator, OXTR ag) | nonsel antag count inactive | TAAR1 antag conf inactive | Ga16 nonsel ag inactive | TAAR1 ag count inactive
COc1ccc(NC2SC(=O)N(C)C2=O)cc1 (centres undefined)	none
CNC(=S)N/N=C/c1cc(C)n(-c2ccc(Cl)c(Cl)c2)c1C	TAAR1 antagonist 70 | nonsel antag count 28 | TAAR1 antag conf 62 | Ga16 nonsel ag 30 | TAAR1 ag count 59
C[C@H](O)[C@@H]1C(=O)N2CCc3c([nH]c4c(-c5ccc6c(c5)OCO6)cccc34)[C@@H]2C[C@@H]1N(C)C(=O)Nc1ccccc1	none (no result: V1aR counter, OXTR potentiator, OXTR ag)
COc1ccc(NC(=O)CN(C)CC(=O)Nc2ccc3c(c2)CCC3)cc1	none

Screening results deposited in PubChem BioAssay by The Scripps Research Institute Molecular Screening Center.
